Results: ChEMBL document CHEMBL1821701, “Stereochemical analysis of leubethanol, an anti-TB-active serrulatane, from Leucophyllum frutescens” (2011)
In brackets after ≈: the same amount, converted by molar mass.

These compounds were tested on Mycobacterium tuberculosis (assay: Antitubercular activity against drug sensitive Mycobacterium tuberculosis H37Rv ATCC 27294 by microplate Alamar blue assay).
Assay type: functional
Summary of the method: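 Modified microplate Alamar Blue assay. H37Rv ATCC 27294 is susceptible to streptomycin, isoniazid, rifampin, ethambutol and pyrazinamide. Clinical isolate CIBIN/UMF15:99 is resistant to the same five drugs. Test stocks were 2 mg/mL in 20% DMSO in Middlebrook 7H9 broth, filter-sterilized. Final concentrations ran from 100 to 0.78 µg/mL. Read-out was MIC, at least in triplicate.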

**Q.** Which MIC does the source give for `CC[C@@H](CO)NCCN[C@@H](CC)CO` [ETHAMBUTOL] here?
**A.** Its MIC is 2 µg/mL (≈ 9.79 µM).

**Q.** For `NNC(=O)c1ccncc1` [ISONIAZID], which MIC is on record?
**A.** The MIC was 0.06 µg/mL (≈ 0.438 µM).

**Q.** How did the MIC turn out when `CC(C)=CCC[C@H](C)[C@@H]1CC[C@@H](C)c2c(O)cc(C)cc21` [LEUBETHANOL] was run?
**A.** Its MIC is 12.5 µg/mL (≈ 43.6 µM).

**Q.** Which MIC does the source give for `CO[C@H]1/C=C/O[C@@]2(C)Oc3c(C)c(O)c4c(O)c(c(/C=N/N5CCN(C)CC5)c(O)c4c3C2=O)NC(=O)/C(C)=C\C=C\[C@H](C)[C@H](O)[C@@H](C)[C@@H](O)[C@@H](C)[C@H](OC(C)=O)[C@@H]1C` [RIFAMPIN] here?
**A.** Its MIC is 0.06 µg/mL (≈ 0.0729 µM).

**Q.** Which MIC does the source give for `CN[C@@H]1[C@H](O[C@H]2[C@H](O[C@H]3[C@H](O)[C@@H](O)[C@H](N=C(N)N)[C@@H](O)[C@@H]3N=C(N)N)O[C@@H](C)[C@]2(O)C=O)O[C@@H](CO)[C@H](O)[C@H]1O` [STREPTOMYCIN] here?
**A.** Its MIC is 0.5 µg/mL (≈ 0.86 µM).
